{"data": "Measurements of several laboratories", "PPO3": "PPO3 (Agaricus bisporus, UniProt C7FF04)", "BCL2L1": "Bcl-2-like protein 1 (BCL2L1, Homo sapiens, UniProt Q07817)", "CNR1": "Cannabinoid receptor 1 (CNR1, Homo sapiens, UniProt P21554)", "note": "Lines come from different studies, so protocols differ."}
{"SMILES": "COc1ccc(NC(=O)CSc2nc3ccccc3cc2C=Nn2c(S)nnc2-c2ccccc2)cc1", "target": "PPO3", "observed": "enzyme activity", "mode": "inhibitor", "measurement": "IC50", "result": "> 50000 nM"}
{"SMILES": "CCCC[C@@H](NC(=O)[C@@H](Cc1cn(C(=O)OC)c2ccccc12)NC(=O)[C@H](CC(C)(C)C)NC(=O)N1[C@H](C)CCC[C@@H]1C)C(=O)O", "target": "Endothelin-1 receptor (EDNRA, Homo sapiens, UniProt P25101)", "observed": "ligand displacement", "technique": "radioligand", "setting": "cell membranes", "measurement": "IC50", "result": "443 nM"}
{"SMILES": "O=C1Nc2ccc(I)cc2/C1=C/c1cc(Br)c(O)c(Br)c1", "target": "Serine/threonine-protein kinase A-Raf (ARAF, Homo sapiens, UniProt P10398)", "observed": "enzyme activity", "mode": "inhibitor", "measurement": "IC50", "result": "12.6 nM"}
{"SMILES": "Cc1c(-c2ccc(N3CCc4cccc(C(=O)Nc5nc6ccccc6s5)c4C3)nc2C(=O)NCCOCCOCCOCCO)cnn1CC12CC3CC(CC(C3)C1)C2", "target": "BCL2L1", "observed": "ligand displacement", "technique": "AlphaScreen", "measurement": "Ki", "result": "0.0112 nM"}
{"SMILES": "Cn1cc(C2=C(c3cn(CCCSC(=N)N)c4ccccc34)C(=O)NC2=O)c2ccccc21", "target": "Serine/threonine-protein kinase VRK2 (VRK2, Homo sapiens, UniProt Q86Y07)", "observed": "enzyme activity", "mode": "inhibitor", "measurement": "IC50", "result": "26900 nM"}
{"SMILES": "Cc1c(-c2ccc(N3CCc4cccc(C(=O)Nc5nc6ccccc6s5)c4C3)nc2C(=O)NCCOCCOCCOCCNc2cccc3c2C(=O)N(C2CCC(=O)NC2=O)C3=O)cnn1CC12CC3CC(CC(C3)C1)C2 (centres unmarked)", "target": "BCL2L1", "observed": "ligand displacement", "technique": "AlphaScreen", "measurement": "Ki", "result": "0.15 nM"}
{"SMILES": "Cn1cc2c(C(=O)O)ccc(NS(=O)(=O)c3ccc(OCC4CCC4)c(Cl)c3)c2n1", "target": "cGMP-specific 3',5'-cyclic phosphodiesterase (PDE5A, Homo sapiens, UniProt O76074)", "observed": "enzyme activity", "measurement": "IC50", "result": "> 175000 nM"}
{"SMILES": "CCS(=O)(=O)NC(=O)c1nc(N2CCc3cccc(C(=O)Nc4nc5ccccc5s4)c3C2)ccc1-c1cnn(CC23CC4CC(CC(C4)C2)C3)c1C", "target": "BCL2L1", "observed": "ligand displacement", "technique": "AlphaScreen", "measurement": "Ki", "result": "0.0142 nM"}
{"SMILES": "O=C(NO)c1ccc(Cn2cnc3c(Nc4cccc([N+](=O)[O-])c4)ncnc32)cc1", "target": "Histone deacetylase 2 (HDAC2, Homo sapiens, UniProt Q92769)", "observed": "enzyme activity", "mode": "inhibitor", "technique": "fluorescence", "measurement": "IC50", "result": "167 nM"}
{"SMILES": "O=c1c(NCCc2ccc(Cl)cc2)c(Nc2ccc(Cl)cc2)c1=O", "target": "CNR1", "observed": "calcium signal", "mode": "antagonist", "technique": "fluorescence", "measurement": "IC50", "result": "214 nM"}
{"SMILES": "CCNC(=O)c1nc(N2CCc3cccc(C(=O)Nc4nc5ccccc5s4)c3C2)ccc1-c1cnn(CC23CC4CC(CC(C4)C2)C3)c1C", "target": "BCL2L1", "observed": "ligand displacement", "technique": "AlphaScreen", "measurement": "Ki", "result": "1.32 nM"}
{"SMILES": "COc1ccc2c(=O)[nH]c3c(nnn3Cc3ccc(C)cc3)c2c1", "target": "Poly [ADP-ribose] polymerase 1 (PARP1, Homo sapiens, UniProt P09874)", "observed": "enzyme activity", "mode": "inhibitor", "technique": "fluorescence", "measurement": "IC50", "result": "> 10000 nM"}
{"SMILES": "CC1(C)CCC(c2ccc(Cl)cc2)=C(CN2CCN(c3ccc(C(=O)NS(=O)(=O)c4ccc(N[C@H](CCN(CCOCCOCCOCCNc5cccc6c5C(=O)N(C5CCC(=O)NC5=O)C6=O)C5CCC5)CSc5ccccc5)c(S(=O)(=O)C(F)(F)F)c4)cc3)CC2)C1 (some centres unmarked)", "target": "BCL2L1", "observed": "ligand displacement", "technique": "AlphaScreen", "measurement": "Ki", "result": "9.02 nM"}
{"SMILES": "COC(=O)c1ccc(NC(=O)c2sc3nc(C)cc(C)c3c2N)cc1", "target": "Adenosine receptor A2a (ADORA2A, Homo sapiens, UniProt P29274)", "observed": "ligand displacement", "technique": "radioligand", "measurement": "Ki", "result": "3310 nM"}
{"SMILES": "CC(C)[C@@H](CN1CCc2ccccc2C1)NC(=O)c1cccc(-c2cccnc2)c1", "target": "Mu-type opioid receptor (Oprm1, Mus musculus, UniProt P42866)", "observed": "ligand displacement", "technique": "radioligand", "measurement": "Ki", "result": "39500 nM"}
{"SMILES": "O=c1[nH]c(=O)c(Cc2cccc(C(F)(F)F)c2)c([C@H]2CC[C@H](c3ccccc3)CC2)[nH]1", "target": "UDP-glucuronosyltransferase 1A3 (UGT1A3, Homo sapiens, UniProt P35503)", "observed": "enzyme activity", "mode": "inhibitor", "measurement": "IC50", "result": "> 20000 nM"}
{"SMILES": "Cc1cccc(NC(=O)CSc2nc3ccccc3cc2C=Nn2c(S)nnc2-c2ccccc2)c1C", "target": "PPO3", "observed": "enzyme activity", "mode": "inhibitor", "measurement": "IC50", "result": "> 50000 nM"}
{"SMILES": "Cc1ncsc1-c1ccc([C@H](C)NC(=O)[C@@H]2C[C@@H](O)CN2C(=O)[C@@H](NC(=O)CCCCCCCS(=O)(=O)NC(=O)c2nc(N3CCc4cccc(C(=O)Nc5nc6ccccc6s5)c4C3)ccc2-c2cc(C#N)n(CC34CC5CC(CC(C5)C3)C4)c2C)C(C)(C)C)cc1", "target": "BCL2L1", "observed": "ligand displacement", "technique": "AlphaScreen", "measurement": "Ki", "result": "6.1 nM"}
{"SMILES": "NC(=O)c1nnn(Cc2cc(Cl)c(C(=O)c3ccc(Cl)cc3)c(Cl)c2)c1N", "target": "CNR1", "observed": "cAMP", "mode": "antagonist", "measurement": "IC50", "result": "1550 nM"}
{"SMILES": "O=c1c(NCCc2ccc(Cl)c(Cl)c2)c(Nc2ccc(Cl)cc2)c1=O", "target": "CNR1", "observed": "calcium signal", "mode": "antagonist", "technique": "fluorescence", "measurement": "IC50", "result": "1510 nM"}
{"SMILES": "Cc1ccccc1NC(=O)CSc1nc2ccccc2cc1C=Nn1c(S)nnc1-c1ccccc1", "target": "PPO3", "observed": "enzyme activity", "mode": "inhibitor", "measurement": "IC50", "result": "> 50000 nM"}
{"SMILES": "CCN(CCOCCOCCOCCNc1cccc2c1C(=O)N(C1CCC(=O)NC1=O)C2=O)CC[C@H](CSc1ccccc1)Nc1ccc(S(=O)(=O)NC(=O)c2ccc(N3CCN(CC4=C(c5ccc(Cl)cc5)CCC(C)(C)C4)CC3)cc2)cc1S(=O)(=O)C(F)(F)F (some centres unmarked)", "target": "BCL2L1", "observed": "ligand displacement", "technique": "AlphaScreen", "measurement": "Ki", "result": "0.38 nM"}
{"SMILES": "O=C(O)c1cc(-c2ccc(-n3ccnn3)cc2)c2ccc(-c3ccc(C(F)(F)F)cc3)cc2c1", "target": "Sigma non-opioid intracellular receptor 1 (SIGMAR1, Homo sapiens, UniProt Q99720)", "observed": "cell-free assay", "technique": "radioligand", "measurement": "Ki", "result": "3900 nM"}
